Data: PMC7392083 (Journal of the American Chemical Society, 2020)
Where two headings read alike, the source gives them in different places.

How the values were obtained:
[1] = target: T1, human intelectin-1 (hItln-1) (Homo sapiens, UniProt Q8WWA0); experiment: Biolayer interferometry; assay type: binding; conditions: for ΔΔG relative free energy of binding compared to Galf: column Galf; for ΔΔG relative free energy of binding compared to KDO: column KDO; for ΔΔG relative free energy of binding compared to KO: column KO; for ΔΔG relative free energy of binding compared to Glycerol 1-phosphate: column Glycerol 1-phosphate
T1 sequence (Q8WWA0 19-313): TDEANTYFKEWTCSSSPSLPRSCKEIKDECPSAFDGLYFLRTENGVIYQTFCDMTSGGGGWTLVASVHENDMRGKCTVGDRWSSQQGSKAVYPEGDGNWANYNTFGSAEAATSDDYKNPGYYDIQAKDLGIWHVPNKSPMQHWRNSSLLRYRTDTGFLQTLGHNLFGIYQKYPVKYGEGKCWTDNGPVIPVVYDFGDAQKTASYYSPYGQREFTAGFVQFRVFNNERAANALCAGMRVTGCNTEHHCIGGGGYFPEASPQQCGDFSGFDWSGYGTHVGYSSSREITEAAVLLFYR

[2] = target: T1, human intelectin-1 (hItln-1); experiment: ELISA of hItln-1 binding to immobilized BSA-conjugated monosaccharides; conditions: for Kd by ELISA: BSA-conjugated heptose sugars, single-site binding fit; for binding to hItln-1 by ELISA: saccharide conjugated in multiple copies to BSA and immobilized
Procedure, shortened: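 Sugar–BSA conjugates were adsorbed in PBS (1.5 μM sugar), 1 h RT, then blocked with 5% BSA in HEPES-T for 2 h. Serially diluted Strep-hItln-1 in HEPES-T + BSA was bound 2 h RT. Detection used anti-Strep-tag HRP (1:10,000, 2 h RT), then TMB quenched with 2 M H2SO4, read at 450 nm. One-site binding fit gave Kd. Mean ± SEM, n = 2 technical replicates.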

[3] = test system: hItln-1; conditions: cited from earlier work
[4] = ΔΔG = 0.593 (kcal/mol) ln(IC50,row/IC50,column)

SMILES | ΔΔG relative free energy of binding compared to Galf [1, 4] [kcal/mol] | ΔΔG relative free energy of binding compared to KDO [1, 4] [kcal/mol] | ΔΔG relative free energy of binding compared to KO [1, 4] [kcal/mol] | IC50 value higher than that of allyl-KO ([1]; ratio of IC50 values) [fold] | ΔΔG relative free energy of binding compared to D,D-heptose ([1]; ΔΔG = 0.593 (kcal/mol) ln(IC50,row/IC50,column), column D,D-heptose) [kcal/mol] | ΔΔG relative free energy of binding compared to Glycerol 1-phosphate [1, 4] [kcal/mol] | Kd by ELISA [2] | binding to hItln-1 by ELISA [2] | IC50 [1] [µM] | binding to hItln-1 [3] | binding to hItln-1 ([3]; listed as N-acetyl neuraminic acid)
O=P(O)(O)OC[C@H](O)CO [Glycerol 1-phosphate, D-glycerol 1-phosphate] | 0.1 | 0.2 | 0.7 |  |  |  |  |  |  |  | 
OC[C@H](O)[C@H]1O[C@H](O)[C@@H](O)[C@@H](O)[C@@H]1O [L,D-heptose, L-glycero-α-D-manno-heptose] | 2.0 | 2.0 | 2.4 | 80 | 1.2 | 1.9 | could not be determined | no measurable binding |  |  | 
C=CCO[C@@]1(C(=O)O)O[C@H]([C@H](O)CO)[C@H](O)[C@H](O)[C@@H]1O [KO, prop-2-en-1-yl D-glycero-alpha-D-talo-oct-2-ulopyranosidonic acid] | -0.6 |  |  |  |  |  |  | bound | 700 |  | 
CC(=O)N[C@H]1[C@H]([C@H](O)[C@H](O)CO)OC(O)(C(=O)O)C[C@@H]1O (stereo partly shown) [sialic acid, N-acetyl neuraminic acid] |  |  |  |  |  |  |  |  |  | not a ligand | does not bind
OC[C@@H](O)[C@@H]1O[C@@H](O)[C@H](O)[C@H]1O [Galf, β-D-galactofuranose] |  | 0.1 | 0.6 |  |  |  |  | bound |  |  | 
OC[C@@H](O)[C@H]1O[C@H](O)[C@@H](O)[C@@H](O)[C@@H]1O [D,D-heptose, D-glycero-α-D-manno-heptose] | 0.8 | 0.9 | 1.3 |  |  | 0.7 | could not be determined | no measurable binding |  |  | 
